Source: paper PMC7880549 (Bioorganic & medicinal chemistry, 2020)

How the values were obtained:
UCHL5 [1] = target: T1, UCHL5 (Homo sapiens, UniProt Q9Y5K5); experiment: in vitro DUB assay with purified UCHL5 and Ub-rhodamine 110; format: biochemical
T1 sequence (Q9Y5K5 1-329): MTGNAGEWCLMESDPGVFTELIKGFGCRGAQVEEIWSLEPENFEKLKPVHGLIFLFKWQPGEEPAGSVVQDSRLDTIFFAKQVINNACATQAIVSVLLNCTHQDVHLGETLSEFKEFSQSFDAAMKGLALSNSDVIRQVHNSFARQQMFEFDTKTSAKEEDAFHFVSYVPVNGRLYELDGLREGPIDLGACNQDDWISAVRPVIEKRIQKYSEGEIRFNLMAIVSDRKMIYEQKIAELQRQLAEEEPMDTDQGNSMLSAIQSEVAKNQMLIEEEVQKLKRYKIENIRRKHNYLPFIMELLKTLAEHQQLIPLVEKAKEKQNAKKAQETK

UCHL5 [2] = target: T1, UCHL5; format: biochemical; details: MDA-MB-231 lysate pre-incubated 30 min, Ub-VS 1 μM
In short: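 Lysate (20 μg protein) was pre-incubated with test compound at RT, then Ub-VS was added for 11 min at RT. After SDS quench and 12% SDS-PAGE, blots were probed for UCHL5 band shift and β-actin. Two independent experiments were run.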

## CC(C(=O)O)c1ccc(C(=O)c2cccc(-c3ccccc3C(=O)O)c2)s1 (stereo not drawn) [TAA1]
UCHL5 [1]; TAA1 vs TA
  improvement of IC50 compared to TA: ca. 33 fold

## Nc1ccc(-c2cn(Cc3cc(C(=O)O)cc(-c4cccc(C(=O)O)c4)c3)nn2)cc1 [TAB2]
UCHL5 [2]
  concentrations inhibiting UCHL5/Ub-VS conjugation: 25 to 50 µM
UCHL5 [1]; TAB2 vs TAB1
  improved potency versus TAB1: ca. 2.5 fold
